Source: the RNAGym collection of RNA variant scans (doi:10.1126/science.aae0568)
Fewer inactive variants are shown than the library holds.

B1: tRNA (parent)
chain: GUUCCGUUGGCGUAAUGGUAACGCGUCUCCCUCCUAAGGAGAAGACUGCGGGUUCGAGUCCCGUACGGAACG

Variants of: B1
Assay: yeast fitness relative to wild type (ratio to wild type); higher = fitter; tRNA-Arg(CCU), competitive growth, 37 C, YPD
Procedure, shortened: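 A pool of Saccharomyces cerevisiae strains, each with a tRNA-Arg(CCU) gene variant at the native genomic locus, was competed in YPD at 37°C for 24 hours across six parallel replicates. The variants had been chemically synthesised at a 3% per-site mutation rate over 69 sites, and gene amplicons before and after competition were read by 100-nucleotide paired-end sequencing. Darwinian fitness relative to wild type rested on changes in genotype frequencies. Genotypes required ≥ 100 starting reads, and estimates < 0.5 were set to 0.5.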

Q: With GUUACGUUGGCGUAAUGGUAACGAGUCUCCCUCCUAAGGAGAAGACUGCGGCUUCGCGACCCAUACGGAACG [C4A C24A G52C A57C U59A G63A] as the variant, how does the yeast fitness read?
A: ≤ 0.5

Q: Which yeast fitness does the source give for GUUACGUUGGCGUAAUGGUAACGAGUCUCCCUCCUAAGGAGAAGACUGCGGGUUCGAGUCCCGUACAGAACG [C4A C24A G67A] here?
A: ≤ 0.5

Q: Which yeast fitness does the source give for GUUACGUUGGCGUAAUGGUAACGAGCCUACCUCCUUAGGAGAAGACUGCGGGUUCGAGUUCCGUACGGAACG [C4A C24A U26C C29A A36U C60U] here?
A: ≤ 0.5

Q: For GUUACGUUGGCGUAAUGGUAACGGGUCUCCCUCCUAAGGAGAAGACUGCGGGUUCGAGUCCUGUACGGCACG [C4A C24G C62U A69C], which yeast fitness is on record?
A: 0.567

Q: With GUUACGUUGGCGUAAUGGUAACGGGUCUCCCUCCUAAGGAUAAGACUGCGGGUUCGAGUCCCGUACGGAACG [C4A C24G G41U] as the variant, how does the yeast fitness read?
A: ≤ 0.5

Q: For GUUACGUUGGCGUAAUGGUAACGGGUCUCCCUCCUAAGGAGAACACUGCGGGUUCGAGUCCCGUACGGAACG [C4A C24G G44C], which yeast fitness is on record?
A: ≤ 0.5

Q: Which yeast fitness does the source give for GUUACGUUGGCGUAAUGGUAACGGGUCUCCCUCCUAAGGAGAACACUGCGGGUUCGAGUCCCGUACGGAUCG [C4A C24G G44C A70U] here?
A: ≤ 0.5

Q: Which yeast fitness does the source give for GUUACGUUGGCGUAAUGGUAACGGGUCGCCUUCCUAAGGAGAAGACUGCGGGUUCGAGUCCCGUACGGAACG [C4A C24G U28G C31U] here?
A: ≤ 0.5

Q: Which yeast fitness does the source give for GUUACGUUGGCGUAAUGGUAACGUGUCUCCCUCCUAAGGAGAAGACUGCGGGUUCGAGUCCCGUUCGGAACG [C4A C24U A65U] here?
A: ≤ 0.5

Q: Which yeast fitness does the source give for GUUACGUUGGCGUAAUGGUAACGUGUCUUCCCCCUAAGGAGAAGACUGCGGGUCCGAGUCCCGUACGGAACG [C4A C24U C29U U32C U54C] here?
A: ≤ 0.5

Q: For GUUACGUUGGCGUAAUGGUAACGUGUCUCCCUCCUAAGGAGAAGACUGCGGGUUAGAGUCCCGUCCGGAACG [C4A C24U C55A A65C], which yeast fitness is on record?
A: ≤ 0.5

Q: For GUUACGUUGGCGUAAUGGUAACGCGUAUCCCUCCUAAGGAGAAGACUGCGGGUUCGAGUCCCGUACGGAACG [C4A C27A], which yeast fitness is on record?
A: 0.798

Q: With GUUACGUUGGCGUAAUGGUAACGCGUAUCCCUCCUAAAGAGAAGACUGCGGGUUCGAGUCCAGUACGGAACG [C4A C27A G38A C62A] as the variant, how does the yeast fitness read?
A: ≤ 0.5

Q: For GUUACGUUGGCGUAAUGGUAACGCGUGUCCCUCCUAAGGAGAAGACUGCGGGUUCGAGUCCCGUACGGAACG [C4A C27G], which yeast fitness is on record?
A: 0.674

Q: For GUUACGUUGGCGUAAUGGUAACGCGUGUCCCUCCUACGGAGAAGUCCGCGGGUUCGAGUCCCGUACGGAACG [C4A C27G A37C A45U U47C], which yeast fitness is on record?
A: ≤ 0.5

Q: With GUUACGUUGGCGUAAUGGUAACGCGUGUCCCCCCUGAGGAGAAGACUGCGGGUUCGGAUCCUGUACGGAUCG [C4A C27G U32C A36G A57G G58A C62U A70U] as the variant, how does the yeast fitness read?
A: ≤ 0.5

Q: Which yeast fitness does the source give for GUUACGUUGGCGUAAUGGUAACGCGUUUCCCUCCUAAGGAGAAGACUGCGGGUUCGAGUCCCGUACGGAACG [C4A C27U] here?
A: 0.901

Q: For GUUACGUUGGCGUAAUGGUAACGCGUUUCCCUUCUUAGGAGAAGACUGCGGGUUCGAGUCCCCUACGGAACG [C4A C27U C33U A36U G63C], which yeast fitness is on record?
A: ≤ 0.5

Q: Which yeast fitness does the source give for GUUACGUUGGCGUAAUGGUAACGCGUUGCCCUGCUGAGGAGAAGACUGCGGGUUCGAGUCGCGUACGGAACG [C4A C27U U28G C33G A36G C61G] here?
A: ≤ 0.5

Q: With GUUACGUUGGCGUAAUGGUAACGCGUUGCCCUGCUGAGGAGAAGACUGCGGGUUCGAGUCCCGUAUGGAACG [C4A C27U U28G C33G A36G C66U] as the variant, how does the yeast fitness read?
A: 0.542

Q: For GUUACGUUGGCGUAAUGGUAACGCGUUUCCCCCCUAAGGAGAAGACUCCGGGUUCGAGUCCCGUACGGAACG [C4A C27U U32C G48C], which yeast fitness is on record?
A: ≤ 0.5

Q: For GUUACGUUGGCGUAAUGGUAACGCGUCUACCUCCUAAGGAGAAGACUGCGGGUUCGAGUCCCGUACGGACCG [C4A C29A A70C], which yeast fitness is on record?
A: ≤ 0.5

Q: Which yeast fitness does the source give for GUUACGUUGGCGUAAUGGUAACGCGUCUACCUCAUAAGGAGAAGACUGCGGGUUCGAGUCCUGUACGGAACG [C4A C29A C34A C62U] here?
A: ≤ 0.5

Q: With GUUACGUUGGCGUAAUGGUAACGCGUCUGCCUCCUAAGGAGAAGACUGCGGGUUCGAGUCCCGUACGGAACG [C4A C29G] as the variant, how does the yeast fitness read?
A: 0.618

Q: For GUUACGUUGGCGUAAUGGUAACGCGUCUGCCUCCUUAGGAGAAGACUGCGGGUUCGAGUCCCGUGUGGAACG [C4A C29G A36U A65G C66U], which yeast fitness is on record?
A: ≤ 0.5

Q: Which yeast fitness does the source give for GUUACGUUGGCGUAAUGGUAACGCGUCUGCCUCCUUAGGAGAAGACUGCGGGCUCGAGUCCCGUACGGAACG [C4A C29G A36U U53C] here?
A: ≤ 0.5

Q: For GUUACGUUGGCGUAAUGGUAACGCGUCUGCCUCCUAAGGUGAAGACUGCGGGUUAGAGUCCCGUACCGAACG [C4A C29G A40U C55A G67C], which yeast fitness is on record?
A: ≤ 0.5

Q: With GUUACGUUGGCGUAAUGGUAACGCGUCUGCCUCCUAAGGAGAAGACUGCGGGUUCGGGACCCGUACGGUACG [C4A C29G A57G U59A A69U] as the variant, how does the yeast fitness read?
A: ≤ 0.5

Q: With GUUACGUUGGCGUAAUGGUAACGCGUCUGCCUCCUAAGGAGAAGACUGCGGGUUCGGGACCCGUACGUAGCG [C4A C29G A57G U59A G68U A70G] as the variant, how does the yeast fitness read?
A: 0.571

Q: For GUUACGUUGGCGUAAUGGUAACGCGUCUGCAUCCUAAGGAGAAGACUGCGGGUUCGAGUCCCGUACAGAACG [C4A C29G C31A G67A], which yeast fitness is on record?
A: ≤ 0.5

Q: Which yeast fitness does the source give for GUUACGUUGGCGUAAUGGUAACGCGUCUGCCUCCUAACGAGAAGACUGCGGGUUCGAGUCCCGUACGGAACG [C4A C29G G38C] here?
A: ≤ 0.5

Q: Which yeast fitness does the source give for GUUACGUUGGCGUAAUGGUAACGCGUCUGCCUCCUAAGGAGAAGACUGCGGGUUCGAGUCCCGUACGCAACG [C4A C29G G68C] here?
A: ≤ 0.5

Q: For GUUACGUUGGCGUAAUGGUAACGCGUCUGCCUCCUAAGGAGAAGACGGCGGGUUCGAGGCCCGUACGGAACG [C4A C29G U47G U59G], which yeast fitness is on record?
A: ≤ 0.5

Q: With GUUACGUUGGCGUAAUGGUAACGCGUCUUCCUCCUAAGGAGAAGACUGCGGGUUCGAGUCCCGUACGGAACG [C4A C29U] as the variant, how does the yeast fitness read?
A: 0.763

Q: Which yeast fitness does the source give for GUUACGUUGGCGUAAUGGUAACGCGUCUUCCUCCUGAGGAGAAGACUGCGGCUUCGAGUCCCGUACGGAACG [C4A C29U A36G G52C] here?
A: ≤ 0.5

Q: For GUUACGUUGGCGUAAUGGUAACGCGUCUUCCUCCUAGGCAGAAGACUGUGGGUUCGAGUCCCGUACAGAACG [C4A C29U A37G G39C C49U G67A], which yeast fitness is on record?
A: ≤ 0.5

Q: Which yeast fitness does the source give for GUUACGUUGGCGUAAUGGUAACGCGUCUUCCUCCUAAGGAGAAGACUGCGGGUUCGAGUCCCGUGCGGAACG [C4A C29U A65G] here?
A: ≤ 0.5

Q: Which yeast fitness does the source give for GUUACGUUGGCGUAAUGGUAACGCGUCUUCGUACUAAGGAGAAGACUGCGGGUUCGAGUCCCGUACGGAACG [C4A C29U C31G C33A] here?
A: ≤ 0.5
